Measurements: ChEMBL document CHEMBL1955832, “Facile synthesis, characterization and pharmacological activities of 3,6-disubstituted 1,2,4-triazolo[3,4-b][1,3,4]thiadiazoles and 5,6-dihydro-3,6-disubstituted-1,2,4-triazolo[3,4-b][1,3,4]thiadiazoles” (2012)
≈ marks a conversion by molar mass, not a printed value.

Experiments:
Type in all cases: functional
[1] = system: Mus musculus; assay: Analgesic activity Wistar albino mouse assessed as tail withdrawal latency time at 100 mg/kg, po administered by intragastric tube after 60 mins (reference value: 1.363 +/- 0.1297 sec)
[2] = system: Mus musculus; assay: Analgesic activity Wistar albino mouse assessed as tail withdrawal latency time at 100 mg/kg, po administered by intragastric tube after 120 mins (reference value: 1.363 +/- 0.1297 sec)
[3] = system: Mus musculus; assay: Analgesic activity Wistar albino mouse assessed as tail withdrawal latency time at 100 mg/kg, po administered by intragastric tube after 180 mins (reference value: 1.363 +/- 0.1297 sec)
[4] = system: Staphylococcus aureus; assay: Antibacterial activity against Staphylococcus aureus ATTC 25923 after 16 to 18 hrs by serial dilution method
How it was run: (§1)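 Serial drug dilutions in Mueller-Hinton broth adjusted to pH 5.0 with phosphate buffer, inoculated with standardized bacterial suspension, incubated 16–18 h at 37 °C; MIC taken as lowest concentration without conspicuous growth.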

[5] = system: Staphylococcus aureus; assay: Antibacterial activity against Staphylococcus aureus ATTC 25923 at MIC after 3 to 4 days by disc diffusion method
How it was run: (§2)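 Agar well diffusion: seeded agar plates dried 1 h at 37 °C, wells punched and filled with test compound at MIC level in DMSO; DMSO solvent control. Plates in triplicate, kept at 37 °C for 3–4 days; zone of inhibition read.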

[6] = system: Escherichia coli; assay: Antibacterial activity against Escherichia coli ATTC 25922 after 16 to 18 hrs by serial dilution method; how it was run: as §1
[7] = system: Escherichia coli; assay: Antibacterial activity against Escherichia coli ATTC 25922 at MIC after 3 to 4 days by disc diffusion method; how it was run: as §2
[8] = system: Pseudomonas aeruginosa; assay: Antibacterial activity against Pseudomonas aeruginosa ATTC 27853 after 16 to 18 hrs by serial dilution method; how it was run: as §1
[9] = system: Pseudomonas aeruginosa; assay: Antibacterial activity against Pseudomonas aeruginosa ATTC 27853 at MIC after 3 to 4 days by disc diffusion method; how it was run: as §2
[10] = system: Klebsiella pneumoniae; assay: Antibacterial activity against recultured Klebsiella pneumoniae after 16 to 18 hrs by serial dilution method; how it was run: as §1
[11] = system: Klebsiella pneumoniae; assay: Antibacterial activity against recultured Klebsiella pneumoniae at MIC after 3 to 4 days by disc diffusion method; how it was run: as §2
[12] = system: Talaromyces marneffei; assay: Antifungal activity against recultured Penicillium marneffei by serial plate dilution method
[13] = system: Talaromyces marneffei; assay: Antifungal activity against recultured Penicillium marneffei at MIC after 3 to 4 days
[14] = system: Trichophyton mentagrophytes; assay: Antifungal activity against recultured Trichophyton mentagrophytes by serial plate dilution method
[15] = system: Trichophyton mentagrophytes; assay: Antifungal activity against recultured Trichophyton mentagrophytes at MIC after 3 to 4 days
[16] = system: Aspergillus flavus; assay: Antifungal activity against Aspergillus flavus NCIM 524 by serial plate dilution method
[17] = system: Aspergillus flavus; assay: Antifungal activity against Aspergillus flavus NCIM 524 at MIC after 3 to 4 days
[18] = system: Aspergillus fumigatus; assay: Antifungal activity against Aspergillus fumigatus NCIM 902 by serial plate dilution method
[19] = system: Aspergillus fumigatus; assay: Antifungal activity against Aspergillus fumigatus NCIM 902 at MIC after 3 to 4 days

Compound | Time [1] [s] | Time [2] [s] | Time [3] [s] | MIC [4] [µM] | diameter of the inhibition zone (DIZ) [5] [mm] | MIC [6] [µM] | diameter of the inhibition zone (DIZ) [7] [mm] | MIC [8] [µM] | diameter of the inhibition zone (DIZ) [9] [mm] | MIC [10] [µM] | diameter of the inhibition zone (DIZ) [11] [mm] | MIC [12] [µM] | diameter of the inhibition zone (DIZ) [13] [mm] | MIC [14] [µM] | diameter of the inhibition zone (DIZ) [15] [mm] | MIC [16] [µM] | diameter of the inhibition zone (DIZ) [17] [mm] | MIC [18] [µM] | diameter of the inhibition zone (DIZ) [19] [mm]
COc1ccc(Br)c(-c2nnc3sc(-c4ccccc4)nn23)c1 | 1.963 | 2.125 | 2.5 | 32.3 (≈ 12.5 µg/mL) | 11 | 32.3 (≈ 12.5 µg/mL) | 11 | 32.3 (≈ 12.5 µg/mL) | 11 | 32.3 (≈ 12.5 µg/mL) | 11 | 16.1 (≈ 6.25 µg/mL) | 16 | 32.3 (≈ 12.5 µg/mL) | 11 | 32.3 (≈ 12.5 µg/mL) | 11 | 32.3 (≈ 12.5 µg/mL) | 11
COc1ccc(Br)c(-c2nnc3n2NC(c2ccccc2)S3)c1 (stereo not given) | 3.181 | 3.46 | 3.391 | 32.1 (≈ 12.5 µg/mL) | 11 | 16.1 (≈ 6.25 µg/mL) | 16 | 32.1 (≈ 12.5 µg/mL) | 11 | 32.1 (≈ 12.5 µg/mL) | 11 | 6.25 (≈ 2.43 µg/mL) | 16 | 12.5 (≈ 4.87 µg/mL) | 11 | 12.5 (≈ 4.87 µg/mL) | 11 | 6.25 (≈ 2.43 µg/mL) | 16
COc1ccc(Br)c(-c2nnc3n2NC(c2ccc(-c4ccccc4)cc2)S3)c1 (stereo not given) | 2.102 | 2.067 | 2.455 | 26.9 (≈ 12.5 µg/mL) | 11 | 26.9 (≈ 12.5 µg/mL) | 11 | 26.9 (≈ 12.5 µg/mL) | 11 | 13.4 (≈ 6.25 µg/mL) | 16 | 26.9 (≈ 12.5 µg/mL) | 11 | 26.9 (≈ 12.5 µg/mL) | 11 | 13.4 (≈ 6.25 µg/mL) | 16 | 26.9 (≈ 12.5 µg/mL) | 11
CC(C)=CCN1CC[C@]2(C)c3cc(O)ccc3C[C@H]1[C@H]2C [(+)-PENTAZOCINE] | 7.075 | 6.863 | 7.025 |  |  |  |  |  |  |  |  |  |  |  |  |  |  |  | 
COc1ccc(Br)c(-c2nnc3sc(-c4cc(C)cc(C)c4)nn23)c1 | 2.175 | 2.075 | 2.238 | 30.1 (≈ 12.5 µg/mL) | 11 | 15.1 (≈ 6.25 µg/mL) | 16 | 15.1 (≈ 6.25 µg/mL) | 16 | 15.1 (≈ 6.25 µg/mL) | 16 | 30.1 (≈ 12.5 µg/mL) | 11 | 15.1 (≈ 6.25 µg/mL) | 16 | 15.1 (≈ 6.25 µg/mL) | 16 | 15.1 (≈ 6.25 µg/mL) | 16
CCC(C)n1ncn(-c2ccc(N3CCN(c4ccc(OCC5COC(Cn6cncn6)(c6ccc(Cl)cc6Cl)O5)cc4)CC3)cc2)c1=O (stereo not given) [ITRACONAZOLE] |  |  |  |  |  |  |  |  |  |  |  | 2.21 (≈ 1.56 µg/mL) | 22 | 8.86 (≈ 6.25 µg/mL) | 30 | 8.86 (≈ 6.25 µg/mL) | 25 | 8.86 (≈ 6.25 µg/mL) | 23
CC1(C)S[C@@H]2[C@H](NC(=O)[C@H](N)c3ccccc3)C(=O)N2[C@H]1C(=O)O [AMPICILLIN] |  |  |  | 4.46 (≈ 1.56 µg/mL) | 22 | 17.9 (≈ 6.25 µg/mL) | 30 | 17.9 (≈ 6.25 µg/mL) | 25 | 17.9 (≈ 6.25 µg/mL) | 23 |  |  |  |  |  |  |  | 
